17 compounds from ChEMBL document CHEMBL1955807, “Enaminones 12. An explanation of anticonvulsant activity and toxicity per Linus Pauling's clathrate hypothesis” (Eur J Med Chem, 2012) can be followed below.

Activity calls are given as the source filed them. No cut-off for these calls is given here.

Data set [1] deals with Mus musculus. Kind of data set: Anticonvulsant activity in CF1 mouse assessed as protection against maximal electroshock-induced seizure up to 300 mg/kg, ip after 30 mins to 4 hrs. It counts as functional, organism-based. Set-up: dose 300 mg/kg. Put shortly: (§1)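 Phase I screen in mice: compounds suspended in 30% poly(ethylene glycol) 400 and given ip at three dose levels (30, 100 and 300 mg/kg). Anticonvulsant protection (MES, scPTZ) and neurologic toxicity by rotorod (inability to grasp) recorded 30 min and 4 h after dosing. Results were reported as animals affected over animals tested. Class 1 means activity at ≤100 mg/kg; class 3 means no activity at 300 mg/kg.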

Data set [2] concerns Mus musculus. Kind of data set: Neurotoxicity in CF1 mouse at 300 mg/kg, ip after 30 mins by rotarod test. The format is toxicity, organism-based. Set-up: dose 300 mg/kg, route intraperitoneal. The conditions noted are these: in vivo, 0.5 h. Put shortly: as §1
Data set [3] concerns Mus musculus. The data set is described as follows: Anticonvulsant activity in CF1 mouse assessed as protection against subcutaneous pentylenetetrazole-induced seizure at 300 mg/kg, ip after 30 mins. It counts as functional, organism-based. Also noted: dose 300 mg/kg. The gist of the method: as §1
Data set [4] has as its system Mus musculus. The data set is described as follows: Neurotoxicity in CF1 mouse at 300 mg/kg, ip after 4 hrs by rotarod test. The format is toxicity, organism-based. Set-up: dose 300 mg/kg, route intraperitoneal. The following applies: in vivo. Put shortly:
as §1

Data set [5] relates to Mus musculus. The data set is described as follows: Neurotoxicity in CF1 mouse up to 300 mg/kg, ip after 30 mins to 4 hrs by rotarod test. The format is toxicity, organism-based. Also noted: dose 300 mg/kg, route intraperitoneal. The following applies: in vivo. Put shortly: as §1
The test system of data set [6] is Rattus norvegicus. The data set is described as follows: Anticonvulsant activity in Sprague-Dawley rat assessed as protection against maximal electroshock-induced seizure at 30 mg/kg, ip after 1 hr.
The subject of data set [7] is Rattus norvegicus. Kind of data set: Anticonvulsant activity in Sprague-Dawley rat assessed as protection against subcutaneous pentylenetetrazole-induced seizure at 30 mg/kg, ip after 4 hrs. Also noted: dose 30 mg/kg. It counts as functional, organism-based.
The species entered for data set [8] is Rattus norvegicus. The data set is described as follows: Anticonvulsant activity in rat assessed as protection against maximal electroshock-induced seizure. It counts as functional. Put shortly:
(§2)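 Phase VIB in male Sprague-Dawley rats dosed ip. The median effective dose (MES ED50) and median neurotoxic dose (TD50) were determined with confidence limits. Protective index was calculated as TD50/ED50.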

Data set [9] is filed under the species Rattus norvegicus. The data set is described as follows: Protective index, ratio of TD50 for rat to ED50 for rat. Put shortly: as §2
A short description of data set [10]: Neurotoxicity in rat. The format is toxicity, organism-based. The following applies: in vivo. Put shortly: as §2
Data set [11] deals with Mus musculus. The data set is described as follows: Neurotoxicity in CF1 mouse at 100 mg/kg, ip after 30 mins by rotarod test. The following applies: in vivo, 0.5 h. Also noted: dose 100 mg/kg, route intraperitoneal. It counts as toxicity, organism-based. Put shortly: as §1
Data set [12] deals with Mus musculus. The data set is described as follows: Anticonvulsant activity in CF1 mouse assessed as protection against maximal electroshock-induced seizure at 300 mg/kg, ip after 30 mins to 4 hrs. Also noted: dose 300 mg/kg. It counts as functional, organism-based. The gist of the method:
as §1

The test system of data set [13] is Mus musculus. Kind of data set: Anticonvulsant activity in CF1 mouse assessed as protection against maximal electroshock-induced seizure at 100 mg/kg, ip after 30 mins. It counts as functional, organism-based. Set-up: dose 100 mg/kg. The gist of the method:
as §1

Data set [14] concerns Mus musculus. The data set is described as follows: Neurotoxicity in CF1 mouse at 300 mg/kg, ip after 30 mins to 4 hrs by rotarod test. Also noted: dose 300 mg/kg, route intraperitoneal. The format is toxicity, organism-based. The conditions noted are these: in vivo. Put shortly:
as §1

For data set [15], the system named is Mus musculus. Kind of data set: Neurotoxicity in CF1 mouse assessed as muscle spasms at 300 mg/kg, ip by rotarod test. Also noted: dose 300 mg/kg, route intraperitoneal. The following applies: in vivo. The format is toxicity, organism-based, Muscle tissue. Put shortly:
as §1

Data set [16] deals with Mus musculus. Kind of data set: Neurotoxicity in CF1 mouse assessed as muscle spasms at 100 mg/kg, ip by rotarod test. The following applies: in vivo. The format is toxicity, organism-based, Muscle tissue. Also noted: dose 100 mg/kg, route intraperitoneal. The gist of the method:
as §1

Data set [17] has as its system Mus musculus. The data set is described as follows: Neurotoxicity in CF1 mouse at 100 mg/kg, ip by rotarod test. The format is toxicity, organism-based. Set-up: dose 100 mg/kg, route intraperitoneal. The conditions noted are these: in vivo. The gist of the method:
as §1

The nature of data set [18]: Neurotoxicity in ip dosed Sprague-Dawley rat by rotarod test. The format is toxicity, organism-based. The conditions noted are these: in vivo. The gist of the method: as §2
Data set [19] deals with Rattus norvegicus. Kind of data set: Anticonvulsant activity in ip dosed Sprague-Dawley rat assessed as protection against maximal electroshock-induced seizure. It counts as functional. Put shortly: as §2
Data set [20] is filed under the species Rattus norvegicus. The data set is described as follows: Protective index, ratio of TD50 for Sprague-Dawley rat by rotarod test to ED50 for Sprague-Dawley rat by MES test.
Data set [21] relates to Mus musculus. Kind of data set: Anticonvulsant activity in CF1 mouse assessed as protection against maximal electroshock-induced seizure at 100 mg/kg, ip after 15 mins. It counts as functional, organism-based. Also noted: dose 100 mg/kg.
Data set [22] deals with Mus musculus. The data set is described as follows: Toxicity in CF1 mouse assessed as mortality at 30 mg/kg, ip after 30 mins. The conditions noted are these: in vivo, 0.5 h. Set-up: dose 30 mg/kg, route intraperitoneal. It counts as organism-based.
For data set [23], the system named is Mus musculus. The data set is described as follows: Neurotoxicity in CF1 mouse assessed as muscle spasms at 100 to 300 mg/kg, ip after 30 mins by rotarod test. It counts as toxicity, organism-based, Muscle tissue. Also noted: dose 100-300 mg/kg, route intraperitoneal. The following applies: in vivo, 0.5 h. Put shortly:
as §1

In data set [24] the test system is Mus musculus. Kind of data set: Neurotoxicity in CF1 mouse assessed as myoclonic jerks at 100 mg/kg, ip after 4 hrs by rotarod test. It counts as toxicity, organism-based. Also noted: dose 100 mg/kg, route intraperitoneal. The following applies: in vivo. Put shortly:
as §1

The test system of data set [25] is Mus musculus. The data set is described as follows: Toxicity in CF1 mouse assessed as mortality at 30 mg/kg, ip after 4 hrs. Set-up: dose 30 mg/kg, route intraperitoneal. It counts as organism-based. The conditions noted are these: in vivo.

As for `Cc1cc(C(=O)NC2=CC(=O)CC(C)C2)no1` (stereo unspecified), the result with Mus musculus [1] and in the data set with Mus musculus [3] was inactive. Moreover, the Activity entry in the data set on Mus musculus [2] and with Mus musculus [4] was “Toxic” in each case.
As for `Cc1cc(NC2=CC(=O)CCC2)no1`, in the data set on Mus musculus [1], the outcome was inactive. Besides, the Activity result in the data set on Mus musculus [5] is on record as “Non-toxic”. Besides, the outcome in the data set with Mus musculus [3], in the data set on Rattus norvegicus [6] and in the data set on Rattus norvegicus [7] was Active.
Consider `Cc1cc(NC2=CC(=O)C(C(=O)OC(C)(C)C)C(C(F)(F)F)C2)no1` (stereo unspecified), for which the result with Mus musculus [1] and in the data set with Mus musculus [3] was inactive.
Regarding `Cc1cc(NC2=CC(=O)C(C(=O)OC(C)(C)C)C(C)C2)no1` (stereo unspecified), the ED50 in the data set filed under Rattus norvegicus [8] is 28.1 mg/kg. Besides, the PI in the data set listed under Rattus norvegicus [9] is >17.8. Besides, in data set [10], the TD50 was > 500 mg/kg.
On to `Cc1cccc(C)c1NC(=O)c1conc1C`, for which the ED50 in the data set listed under Rattus norvegicus [8] worked out at 8.9 mg/kg. In the data set listed under Rattus norvegicus [9], the PI was >56.2. Also, in data set [10], the TD50 is > 500 mg/kg.
For the compound `Cc1cc(NC2=CC(=O)CC(C)(C)C2)no1`, the Activity entry with Mus musculus [11] and in the data set with Mus musculus [14] was “Toxic” in each case. Besides, the outcome in the data set on Mus musculus [3] was inactive. Besides, the outcome in the data set with Mus musculus [12] and in the data set on Mus musculus [13] was Active.
`CC1CC(=O)C=C(N)C1` (stereo unspecified): the Activity result in the data set with Mus musculus [15], in the data set on Mus musculus [2] and in the data set on Mus musculus [16] was “Toxic” each time. Further, the outcome in the data set with Mus musculus [1] and in the data set with Mus musculus [3] was inactive.
Take `Cc1oncc1CNC1=CC(=O)CC(C)C1` (stereo unspecified): the result with Mus musculus [1] and in the data set on Mus musculus [3] was inactive.
`Cc1cc(C(=O)Nc2c(C)cccc2C)no1`: the ED50 in the data set filed under Rattus norvegicus [8] was found to be 5.5 mg/kg. Further, the PI in the data set listed under Rattus norvegicus [9] is on record as >90.9. Further, the TD50 in data set [10] was > 500 mg/kg.
With `NC1=CC(=O)CCC1`, the Activity result in the data set on Mus musculus [17], with Mus musculus [2] and in the data set on Mus musculus [16] was “Toxic” throughout. Also, the result in the data set with Mus musculus [1] and in the data set on Mus musculus [3] was inactive.
Take `Cc1cc(NC2=CC(=O)CC(C)C2)no1` (stereo unspecified): the Activity result in the data set on Mus musculus [11] was “Toxic”. The TD50 in [18] was > 120 mg/kg. The ED50 with Rattus norvegicus [19] was determined as 66 mg/kg. The PI in the data set listed under Rattus norvegicus [20] stood at 1.8. The result in the data set on Mus musculus [3] and in the data set on Mus musculus [21] was Active.
Turning to `Cc1oncc1CNC1=CC(=O)CC(C)(C)C1`, the result with Mus musculus [1] and with Mus musculus [3] was inactive.
Take `Cc1cc(C(=O)NC2=CC(=O)CC(C)(C)C2)no1`: the result in the data set with Mus musculus [1] and in the data set on Mus musculus [3] was inactive.
Turning to `Cc1cc(NC(=O)c2c(C)cccc2C)no1` [SORETOLIDE], the ED50 in the data set listed under Rattus norvegicus [8] came out at 9.2 mg/kg. The PI in the data set listed under Rattus norvegicus [9] is >54.3. In addition, the TD50 in data set [10] was > 500 mg/kg.
The corresponding values for `CCOC(=O)C1C(=O)C=C(Nc2cc(C)on2)CC1C` (stereo unspecified) are 68.9 mg/kg, >7.3 and > 500 mg/kg.
On to `CC1(C)CC(=O)C=C(N)C1`, for which the outcome in the data set with Mus musculus [1] and in the data set with Mus musculus [3] was inactive. In addition, the Activity result in the data set on Mus musculus [22], in the data set with Mus musculus [23], in the data set on Mus musculus [24] and with Mus musculus [25] was “Toxic” throughout.
As for `Cc1cc(C(=O)NC2=CC(=O)CCC2)no1`, the result in the data set on Mus musculus [1] and with Mus musculus [3] was inactive.
